Measured values: ChEMBL document CHEMBL1122187, “Synthesis and antiviral activity of certain carbamoylpyrrolopyrimidine and pyrazolopyrimidine nucleosides” (1982)

Assays:
Vero [1] = assay: Percentage plaque reduction was determined against yellow fever (YF) virus in african green monkey kidney (vero,V).Toxic level(320 ug/mL); 10-30; type: functional, Chlorocebus sabaeus
Vero [2] = assay: Percentage plaque reduction was determined against venezuelan equine encephalitis (VEE) virus in african green monkey kidney (vero,V) at a conc of 100-250 ug/mL. Toxic level(320 ug/mL); type: functional, Chlorocebus sabaeus
Vero [3] = assay: In vitro antiviral activity against parainfluenza type 3(para 3) virus was determined in african green monkey kidney (vero,V) expressed as virus rating. Toxic level(320 ug/mL); type: functional, Chlorocebus sabaeus
Summary of the method: (§1)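 Cell monolayers (18 h) infected with 320 TCID50 of virus. Compound was added within 15–30 min at half-log dilutions from 1000 to 1 μg/mL. After 72 h at 37 °C in 5% CO2, CPE was scored 0–4 by microscopy. VR = sum of (virus control − treated) scores, halved at partially toxic levels, divided by 10 × test cups per drug level.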

Vero [4] = assay: Percentage plaque reduction was determined against Sandfly fever (SF) virus in african green monkey kidney (vero,V) at a conc of 25-100 ug/mL. Toxic level(320 ug/mL); type: functional, Chlorocebus sabaeus
Vero [5] = assay: Percentage plaque reduction was determined against Sandfly fever (SF) virus in african green monkey kidney (vero,V) at a conc of 100-250 ug/mL. Toxic level(320 ug/mL); type: functional, Chlorocebus sabaeus
Vero [6] = assay: In vitro antiviral activity against herpes simplex type 1 (HSV-1) virus was determined in african green monkey kidney (vero,V) expressed as virus rating. Toxic level(320 ug/mL); type: functional, Chlorocebus sabaeus; summary of the method: as §1
Vero [7] = assay: Percentage plaque reduction was determined against venezuelan equine encephalitis (VEE) virus in african green monkey kidney (vero,V) at a conc of 250-500 ug/mL. Toxic level(320 ug/mL); type: functional, Chlorocebus sabaeus
Vero [8] = assay: Percentage plaque reduction was determined against Sandfly fever (SF) virus in african green monkey kidney (vero,V) at a conc of 250-500 ug/mL. Toxic level(320 ug/mL); type: functional, Chlorocebus sabaeus
Vero [9] = assay: Percentage plaque reduction was determined against Sandfly fever (SF) virus in african green monkey kidney (vero,V) at a conc of <25 ug/mL. Toxic level(320 ug/mL); type: functional, Chlorocebus sabaeus
Summary of the method: (§2)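 Infected Vero 24-well monolayers: virus adsorbed 1 h at 37 °C, then overlaid with agar holding dilutions of compound and incubated again at 37 °C with CO₂. Plaques were stained with crystal violet and counted. Inhibition was scored as % plaque reduction bands (10-30%, 31-60%, 61-90%), each tied to a drug concentration range.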

Vero [10] = assay: In vitro antiviral activity against vaccinia(VV) virus was determined in african green monkey kidney (vero,V) expressed as virus rating. Toxic level(320 ug/mL); type: functional, Chlorocebus sabaeus; summary of the method: as §1
Vero [11] = assay: Percentage plaque reduction was determined against venezuelan equine encephalitis (VEE) virus in african green monkey kidney (vero,V) at a conc of 25-100 ug/mL. Toxic level(320 ug/mL); type: functional, Chlorocebus sabaeus
Vero [12] = assay: Percentage plaque reduction was determined against venezuelan equine encephalitis (VEE) virus in african green monkey kidney (vero,V) at a conc of <25 ug/mL. Toxic level(320 ug/mL); type: functional, Chlorocebus sabaeus
Vero [13] = assay: Percentage plaque reduction was determined against rift valley fever(RVF) virus in african green monkey kidney (vero,V) at a conc of 250-500 ug/mL. Toxic level(320 ug/mL); 10-30; type: functional, Chlorocebus sabaeus
Vero [14] = assay: In vitro antiviral activity against parainfluenza type 3(para 3) virus was determined in african green monkey kidney (vero,V) expressed as virus rating. Toxic level(1000 ug/mL); type: functional, Chlorocebus sabaeus; summary of the method: as §1
Vero [15] = assay: Percentage plaque reduction was determined against venezuelan equine encephalitis (VEE) virus in african green monkey kidney (vero,V) at a conc of 100-250 ug/mL. Toxic level(1000 ug/mL); type: functional, Chlorocebus sabaeus
Vero [16] = assay: Percentage plaque reduction was determined against rift valley fever(RVF) virus in african green monkey kidney (vero,V) at a conc of 250-500 ug/mL. Toxic level(1000 ug/mL); 10-30; type: functional, Chlorocebus sabaeus
Vero [17] = assay: Percentage plaque reduction was determined against venezuelan equine encephalitis (VEE) virus in african green monkey kidney (vero,V) at a conc of 250-500 ug/mL. Toxic level(1000 ug/mL); type: functional, Chlorocebus sabaeus
Vero [18] = assay: Percentage plaque reduction was determined against pichinde(PICH) virus in african green monkey kidney (vero,V).Toxic level(1000 ug/mL); 10-30; type: functional, Chlorocebus sabaeus; summary of the method: as §2
Vero [19] = assay: Percentage plaque reduction was determined against venezuelan equine encephalitis (VEE) virus in african green monkey kidney (vero,V) at a conc of <25 ug/mL. Toxic level(1000 ug/mL); type: functional, Chlorocebus sabaeus
Vero [20] = assay: Percentage plaque reduction was determined against Sandfly fever (SF) virus in african green monkey kidney (vero,V) at a conc of 25-100 ug/mL. Toxic level(1000 ug/mL); 61-90; type: functional, Chlorocebus sabaeus
Vero [21] = assay: In vitro antiviral activity against herpes simplex type 1 (HSV-1) virus was determined in african green monkey kidney (vero,V) expressed as virus rating. Toxic level(1000 ug/mL); type: functional, Chlorocebus sabaeus; summary of the method: as §1
Vero [22] = assay: Percentage plaque reduction was determined against venezuelan equine encephalitis (VEE) virus in african green monkey kidney (vero,V) at a conc of 25-100 ug/mL. Toxic level(1000 ug/mL); type: functional, Chlorocebus sabaeus
Vero [23] = assay: In vitro antiviral activity against vaccinia(VV) virus was determined in african green monkey kidney (vero,V) expressed as virus rating. Toxic level(1000 ug/mL); type: functional, Chlorocebus sabaeus; summary of the method: as §1
Vero [24] = assay: Percentage plaque reduction was determined against yellow fever(YF) virus in african green monkey kidney (vero,V).Toxic level(1000 ug/mL); 61-90; type: functional, Chlorocebus sabaeus
Vero [25] = assay: In vitro antiviral activity against parainfluenza type 3(para 3) virus was determined in african green monkey kidney (vero,V) expressed as virus rating. Toxic level(>1000 ug/mL); type: functional, Chlorocebus sabaeus; summary of the method: as §1
Vero [26] = assay: In vitro antiviral activity against herpes simplex type 1 (HSV-1) virus was determined in african green monkey kidney (vero,V) expressed as virus rating. Toxic level(>1000 ug/mL); type: functional, Chlorocebus sabaeus; summary of the method: as §1
Vero [27] = assay: In vitro antiviral activity against vaccinia(VV) virus was determined in african green monkey kidney (vero,V) expressed as virus rating. Toxic level(>1000 ug/mL); type: functional, Chlorocebus sabaeus; summary of the method: as §1
HEp-2 [28] = assay: In vitro antiviral activity against vaccinia(VV) virus was determined in human laryngeal epithelioma (HEp-2,H)expressed as virus rating. Toxic level (320 ug/mL); type: functional; summary of the method: as §1
HEp-2 [29] = assay: In vitro antiviral activity against herpes simplex type 1 (HSV-1) virus was determined in human laryngeal epithelioma (HEp-2,H)expressed as virus rating. Toxic level(320 ug/mL); type: functional; summary of the method: as §1
HEp-2 [30] = assay: In vitro antiviral activity against parainfluenza type-3 (para 3) virus was determined in human laryngeal epithelioma (HEp-2,H)expressed as virus rating. Toxic level(320 ug/mL); type: functional; summary of the method: as §1
Vero [31] = assay: In vitro antiviral activity against vaccinia(VV) virus was determined in african green monkey kidney (vero,V) expressed as virus rating.; type: functional, Chlorocebus sabaeus; summary of the method: as §1
Vero [32] = assay: In vitro antiviral activity against parainfluenza type 3(para 3) virus was determined in african green monkey kidney (vero,V) expressed as virus rating.; type: functional, Chlorocebus sabaeus; summary of the method: as §1
HEp-2 [33] = assay: In vitro antiviral activity against herpes simplex type 1 (HSV-1) virus was determined in human laryngeal epithelioma (HEp-2,H)expressed as virus rating. Toxic level(100 ug/mL); type: functional; summary of the method: as §1
HEp-2 [34] = assay: In vitro antiviral activity against parainfluenza type 3(para 3) virus was determined in human laryngeal epithelioma (HEp-2,H)expressed as virus rating. Toxic level(100 ug/mL); type: functional; summary of the method: as §1
HEp-2 [35] = assay: In vitro antiviral activity against vaccinia(VV) virus was determined in human laryngeal epithelioma (HEp-2,H)expressed as virus rating. Toxic level(100 ug/mL); type: functional; summary of the method: as §1
Vero [36] = assay: Percentage plaque reduction was determined against pichinde(PICH) virus in african green monkey kidney (vero,V). Toxic level(>1000 ug/mL); 61-90; type: functional, Chlorocebus sabaeus; summary of the method: as §2
HEp-2 [37] = assay: In vitro antiviral activity against vaccinia(VV) virus was determined in human laryngeal epithelioma (HEp-2,H)expressed as virus rating. Toxic level(>1000 ug/mL); type: functional; summary of the method: as §1
HEp-2 [38] = assay: In vitro antiviral activity against herpes simplex type 1 (HSV-1) virus was determined in human laryngeal epithelioma (HEp-2,H)expressed as virus rating. Toxic level(>1000 ug/mL); type: functional; summary of the method: as §1
Vero [39] = assay: Percentage plaque reduction was determined against venezuelan equine encephalitis (VEE) virus in african green monkey kidney (vero,V) at a conc of 250-500 ug/mL. Toxic level(>1000 ug/mL); 10-30; type: functional, Chlorocebus sabaeus
HEp-2 [40] = assay: In vitro antiviral activity against parainfluenza type 3 (para 3) type 1 (HSV-1) virus was determined in human laryngeal epithelioma (HEp-2,H)expressed as virus rating. Toxic level(>1000 ug/mL); type: functional; summary of the method: as §1
Vero [41] = assay: Percentage plaque reduction was determined against yellow fever(YF) virus in african green monkey kidney (vero,V).Toxic level(>1000 ug/mL); 61-90; type: functional, Chlorocebus sabaeus
Vero [42] = assay: Percentage plaque reduction was determined against rift valley fever(RVF) virus in african green monkey kidney (vero,V) at a conc of 100-250 ug/mL. Toxic level(>1000 ug/mL); 31-60; type: functional, Chlorocebus sabaeus
Vero [43] = assay: Percentage plaque reduction was determined against Sandfly fever (SF) virus in african green monkey kidney (vero,V) at a conc of 25-100 ug/mL. Toxic level(>1000 ug/mL); 61-90; type: functional, Chlorocebus sabaeus

SMILES: CSc1ncnc2c1cnn2[C@@H]1O[C@H](COC(C)=O)[C@@H](OC(C)=O)[C@H]1OC(C)=O
- Plaque reduction (Vero [1]): 10%
- Plaque reduction (Vero [2]): 0%
- Virus rating (Vero [3]): 0
- Plaque reduction (Vero [4]): 0%
- Plaque reduction (Vero [5]): 0%
- Virus rating (Vero [6]): 0
- Plaque reduction (Vero [7]): 0%
- Plaque reduction (Vero [8]): 0%
- Plaque reduction (Vero [9]): 0%
- Virus rating (Vero [10]): 0.5
- Plaque reduction (Vero [11]): 0%
- Plaque reduction (Vero [12]): 0%
- Plaque reduction (Vero [13]): 10%

SMILES: OC[C@H]1O[C@@H](C2=NNC3C(=S)N=CN=C23)[C@H](O)[C@@H]1O (stereo partly drawn)
- Virus rating (Vero [14]): 1.1
- Plaque reduction (Vero [15]): 0%
- Plaque reduction (Vero [16]): 10%
- Plaque reduction (Vero [17]): 0%
- Plaque reduction (Vero [18]): 10%
- Plaque reduction (Vero [19]): 0%
- Plaque reduction (Vero [20]): 61%
- Virus rating (Vero [21]): 0
- Plaque reduction (Vero [22]): 0%
- Virus rating (Vero [23]): 1
- Plaque reduction (Vero [24]): 61%

SMILES: OC[C@H]1O[C@@H](c2n[nH]c3c(Cl)ncnc23)[C@H](O)[C@@H]1O
- Virus rating (Vero [3]): 1.3
- Virus rating (Vero [6]): 0
- Virus rating (Vero [10]): 1

SMILES: CSc1ncnc2c1ncn2[C@@H]1O[C@H](CO)[C@@H](O)[C@H]1O
- Virus rating (Vero [3]): 2.2
- Virus rating (Vero [6]): 1.7
- Virus rating (Vero [10]): 2

SMILES: OC[C@H]1O[C@@H](n2cnc3c(Cl)ncnc32)[C@H](O)[C@@H]1O
- Virus rating (Vero [14]): 0.4
- Virus rating (Vero [21]): 0.4
- Virus rating (Vero [23]): 1.8

SMILES: OC[C@H]1O[C@@H](n2ccc3c(S)ncnc32)[C@H](O)[C@@H]1O
- Virus rating (Vero [25]): 1.1
- Virus rating (Vero [26]): 0.2
- Virus rating (Vero [27]): 0.5

SMILES: OC[C@H]1OC(n2ncc3c(S)ncnc32)[C@H](O)[C@@H]1O (stereo partly drawn)
- Virus rating (Vero [25]): 0.7
- Virus rating (Vero [26]): 0
- Virus rating (Vero [27]): 0.9

SMILES: NC(=O)c1ncnc2c1ncn2C1O[C@H](CO)[C@@H](O)[C@H]1O (stereo partly drawn)
- Virus rating (HEp-2 [28]): 1.1
- Virus rating (HEp-2 [29]): 0.6
- Virus rating (HEp-2 [30]): 1.4
- Virus rating (Vero [25]): 0
- Virus rating (Vero [26]): 0.6
- Virus rating (Vero [27]): 1.5

SMILES: CSc1ncnc2c1cnn2C1O[C@H](CO)[C@@H](O)[C@H]1O (stereo partly drawn)
- Virus rating (Vero [31]): 0.2
- Virus rating (Vero [32]): 1
- Virus rating (Vero [26]): 0.2

SMILES: NC(=O)c1ncnc2c1ccn2C1O[C@H](CO)[C@@H](O)[C@H]1O (stereo partly drawn)
- Virus rating (HEp-2 [33]): 0
- Virus rating (Vero [14]): 0.4
- Virus rating (HEp-2 [34]): 0.2
- Virus rating (HEp-2 [35]): 1.2
- Virus rating (Vero [21]): 0.4
- Virus rating (Vero [23]): 1.3

SMILES: NC(=O)c1ncn([C@@H]2O[C@H](CO)[C@@H](O)[C@H]2O)n1 [RIBAVIRIN]
- Plaque reduction (Vero [36]): 61%
- Virus rating (HEp-2 [37]): 1.7
- Virus rating (HEp-2 [38]): 1.2
- Virus rating (Vero [25]): 1.3
- Plaque reduction (Vero [39]): 10%
- Virus rating (HEp-2 [40]): 1.7
- Plaque reduction (Vero [41]): 61%
- Virus rating (Vero [26]): 0.6
- Virus rating (Vero [27]): 1.2
- Plaque reduction (Vero [42]): 31%
- Plaque reduction (Vero [43]): 61%

SMILES: OC[C@H]1O[C@@H](n2cnc3c(S)ncnc32)[C@H](O)[C@@H]1O [THIOINOSINE]
- Virus rating (Vero [14]): 1.2
- Virus rating (Vero [21]): 0.8
- Virus rating (Vero [23]): 1.1
